Test results as given in paper PMC3509950 (Journal of nuclear medicine : official publication, Society …, 2012).

Assays:
[1] = Plasma kinetics of FAA during 5-min intravenous infusion in unanesthetized mice; assay type: in vivo, C57BL/6J male mice; settings: for plasma area under the curve: 5-min intravenous infusion, mice
In short: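 Male C57BL/6J mice, 2–3 mo, unanesthetized after 3 h recovery at 37°C. Test compound (0.3 or 1.6 nmol per mouse) in HEPES–fatty acid-free BSA (50 mg/mL, pH 7.4) was infused intravenously at variable rate for 5 min. Arterial plasma was sampled at 0–4.9 min, Folch-extracted, pentafluorobenzyl-derivatized, and analysed by NCI GC/MS against a 17:0 internal standard. AUC was derived by trapezoidal integration; n = 2–3.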

[2] = Incorporation of infused FAA into brain lipids of unanesthetized mice; assay type: in vivo, C57BL/6J male mice

SMILES: O=C(O)CCC/C=C\C/C=C\C/C=C\C/C=C\CCCCCF [FAA, 20-Fluoroarachidonic Acid]
- FAA concentration in plasma over time ([1]; 0.3 or 1.6 nmol infused intravenously over 5 min, Fig. 1): increased over time in a dose-dependent manner
- plasma area under the curve ([1]; high dose (1.6 nmol)): 0.236 ± 0.0189 µM·h
- plasma area under the curve ([1]; low dose (0.3 nmol)): 0.0297 ± 0.0217 µM·h
- FAA concentration within brain phospholipids (rank order) ([2]; both doses, end of 5-min infusion, Fig. 2A): highest in PtdIns and ChoGlp, followed by EtnGlp and PtdSer
- incorporation coefficient k*, high versus low infusion dose ([2]; brain lipids, 0.3 vs 1.6 nmol, Fig. 3): lower for the high-infusion dose than for the low-infusion dose
- FAA detected in brain UFA, triglyceride and cholesteryl ester fractions ([2]; end of 5-min infusion, mouse brain): < 0.01 nmol/g
